In the M2OR odorant receptor database:

Legend:
Settings in all cases: stereoisomer not certain
A0A140T8K0 = test system: T1, A0A140T8K0
T1 sequence (whole entry): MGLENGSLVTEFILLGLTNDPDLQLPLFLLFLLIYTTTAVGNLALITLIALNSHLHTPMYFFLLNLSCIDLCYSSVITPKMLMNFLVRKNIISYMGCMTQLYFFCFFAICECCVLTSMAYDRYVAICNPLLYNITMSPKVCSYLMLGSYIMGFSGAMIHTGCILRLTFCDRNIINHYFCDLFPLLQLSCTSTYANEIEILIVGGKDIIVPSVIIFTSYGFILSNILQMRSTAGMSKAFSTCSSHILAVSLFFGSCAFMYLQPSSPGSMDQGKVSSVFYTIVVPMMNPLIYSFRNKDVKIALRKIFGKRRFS
How it was run: (§1)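 Transient luciferase assays in mammalian cell lines were common, though methods varied by source. The values come from published papers and their supplementary material, with extra details from the original authors when needed. Responsive refers to a measured signal the original authors judged statistically different from baseline, and non-responsive (inactive) to the remainder.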

A0A140T8K4 = test system: T2, A0A140T8K4
T2 sequence (whole entry): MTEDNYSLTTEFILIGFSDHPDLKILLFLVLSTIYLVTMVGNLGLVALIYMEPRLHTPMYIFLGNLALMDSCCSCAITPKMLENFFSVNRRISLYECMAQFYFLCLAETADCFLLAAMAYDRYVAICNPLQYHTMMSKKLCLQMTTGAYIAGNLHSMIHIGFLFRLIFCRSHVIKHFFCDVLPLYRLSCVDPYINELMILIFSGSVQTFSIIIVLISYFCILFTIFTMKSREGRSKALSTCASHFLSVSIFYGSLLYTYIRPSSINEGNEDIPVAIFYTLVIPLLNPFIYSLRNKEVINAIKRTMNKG
How it was run: as §1

A0A1L1SVG7 = test system: T3, A0A1L1SVG7
T3 sequence (whole entry): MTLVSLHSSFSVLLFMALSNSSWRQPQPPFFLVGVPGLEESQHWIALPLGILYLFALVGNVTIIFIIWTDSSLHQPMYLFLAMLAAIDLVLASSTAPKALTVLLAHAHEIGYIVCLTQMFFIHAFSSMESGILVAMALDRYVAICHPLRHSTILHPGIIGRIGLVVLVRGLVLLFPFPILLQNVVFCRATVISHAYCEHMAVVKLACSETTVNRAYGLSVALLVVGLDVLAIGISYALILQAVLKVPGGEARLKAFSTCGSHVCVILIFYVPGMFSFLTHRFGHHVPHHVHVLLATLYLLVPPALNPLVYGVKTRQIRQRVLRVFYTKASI
How it was run: as §1
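Also: active if original authors judged signal statistically different from baseline.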

Compound	odorant receptor agonist call (A0A140T8K0)	odorant receptor agonist call (A0A140T8K4)	odorant receptor agonist call (A0A1L1SVG7)
CCCCC(=O)O	inactive	inactive	inactive
CCCCCC(=Cc1ccccc1)C(OC)OC	inactive		
CCCCCCO	inactive	inactive	inactive
CC(=O)OCC=C(C)C	inactive	inactive	inactive
CCOC(=O)C(C)C	inactive	inactive	inactive
CC=Cc1ccc(OC)cc1	inactive		
CC(=O)OCc1ccccc1	inactive	inactive	inactive
CC(C)=CCCC(C)=CCO	inactive	inactive	inactive
O=C1CCOc2ccccc21	inactive	inactive	inactive
CC(=O)Oc1ccccc1	inactive	inactive	inactive
CCCCCCCO	inactive	inactive	inactive
CCCCCC=O	inactive	inactive	inactive
CCCCOC=O	inactive	inactive	inactive
CC(C)=CCCC(C)CCO (stereo not given)	inactive	inactive	inactive
c1ccccc1	inactive	inactive	inactive
C=C(C)C1CCC(C)C(=O)C1 (stereo not given)	inactive	active	inactive
CCCCCCCCCC(=O)[O-].[H+]	inactive	inactive	active
CCCCCCCCCS	inactive	inactive	inactive
O=C1Cc2ccccc2O1	inactive	inactive	inactive

Compound	odorant receptor agonist call (A0A140T8K0)	odorant receptor agonist call (A0A140T8K4)	odorant receptor agonist call (A0A1L1SVG7)
CCCCCCCCCCO	inactive	inactive	inactive
CCCCCCCCCO	inactive	inactive	inactive
CCCCCCCCC(=O)O	inactive	inactive	active
CCCCCCOC(C)=O	inactive	inactive	inactive
CCCCCC1=C(C)CCC1=O	inactive	inactive	inactive
CCCCCC(=O)CC	inactive	inactive	inactive
COc1cc(C(=O)O)ccc1O	inactive	inactive	inactive
CCCCC(C)=O	inactive	inactive	inactive
CCCCCCCCS	inactive	inactive	inactive
CCCCCCC(C)=O	inactive	inactive	inactive
C=CCOC(=O)CCCCCC	inactive	inactive	inactive
CCCCCC(C=O)=Cc1ccccc1	inactive		
CCCC(=O)C(C)=O	inactive	inactive	inactive
CCCCCCCCO	inactive	inactive	inactive
CCC(=O)C(=O)CC	inactive	inactive	inactive
O=C(c1ccccc1)c1ccccc1	inactive	inactive	inactive
CCCCCCCC(C)=O	inactive	inactive	inactive
CCC(=O)O	inactive	inactive	inactive
